Laboratory results taken from ChEMBL document CHEMBL1914440, “Discovery of potent, selective, and orally bioavailable alkynylphenoxyacetic acid CRTH2 (DP2) receptor antagonists for the treatment of allergic inflammatory diseases” (J Med Chem, 2011).
Converted amounts (≈) assume the structure as drawn.

How the values were obtained:
[1] = target: T1, Prostaglandin D2 receptor 2 (Homo sapiens, UniProt Q9Y5Y4); experiment: Displacement of [3H]PGD2 from human CRTH2 expressed in chinese hamster CHO cells by liquid scintillation counting; assay type: cell-based
T1 sequence (Q9Y5Y4 whole entry): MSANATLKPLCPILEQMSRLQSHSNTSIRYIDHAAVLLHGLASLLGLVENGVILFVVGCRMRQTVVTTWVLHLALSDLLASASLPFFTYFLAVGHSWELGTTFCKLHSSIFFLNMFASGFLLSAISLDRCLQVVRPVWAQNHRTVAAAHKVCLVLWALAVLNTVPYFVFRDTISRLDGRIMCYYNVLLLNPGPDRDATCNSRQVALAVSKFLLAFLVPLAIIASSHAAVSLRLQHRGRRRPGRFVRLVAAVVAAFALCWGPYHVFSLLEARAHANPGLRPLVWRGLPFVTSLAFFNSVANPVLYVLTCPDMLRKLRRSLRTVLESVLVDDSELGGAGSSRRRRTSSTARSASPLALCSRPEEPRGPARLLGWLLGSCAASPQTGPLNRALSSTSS
Outline: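 Scintillation proximity competition assay: 2–5 μg human CRTH2 cell membranes, 1.5 nM [3H]PGD2, WGA-SPA beads, 10 mM HEPES/KOH pH 7.4, 10 mM MnCl2, protease inhibitors, 1% DMSO; 90 min, room temperature, shaking. Nonspecific binding defined with 1 μM PGD2. Ki by Cheng–Prusoff, mean of ≥3 independent dose–response experiments.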

[2] = target: T2, Prostaglandin D2 receptor 2 (Mus musculus, UniProt Q9Z2J6); experiment: Displacement of [3H]PGD2 from mouse CRTH2 expressed in human HEK cells by liquid scintillation counting; assay type: cell-based, HEK293
T2 sequence (Q9Z2J6 whole entry): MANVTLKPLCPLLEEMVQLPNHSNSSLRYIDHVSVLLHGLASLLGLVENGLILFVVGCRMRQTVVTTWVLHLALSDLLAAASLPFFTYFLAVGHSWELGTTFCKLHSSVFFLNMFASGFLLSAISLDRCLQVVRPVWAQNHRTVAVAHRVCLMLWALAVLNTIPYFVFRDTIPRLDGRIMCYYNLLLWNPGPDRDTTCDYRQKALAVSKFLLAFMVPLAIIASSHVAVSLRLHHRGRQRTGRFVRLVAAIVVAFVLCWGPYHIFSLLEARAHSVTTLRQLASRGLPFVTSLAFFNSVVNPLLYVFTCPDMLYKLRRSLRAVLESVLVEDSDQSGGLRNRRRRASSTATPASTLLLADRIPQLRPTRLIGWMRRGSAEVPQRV
Outline: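 Mouse CRTH2 cDNA stably expressed in HEK293(EBNA) cells (hygromycin-selected) and membranes made by nitrogen cavitation. SPA competition uses 2–5 μg membranes, 1.5 nM [3H]PGD2, HEPES/KOH pH 7.4 with 10 mM MnCl2, 1% DMSO, 90 min at room temperature. Nonspecific binding defined with 1 μM PGD2. Ki by Cheng–Prusoff, ≥3 independent experiments.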

[3] = target: T1, Prostaglandin D2 receptor 2; experiment: Antagonist activity human CRTH2 expressed in chinese hamster CHO cells assessed as inhibition of PGD2-induced [35S]GTPgamma binding by liquid scintillation counting; assay type: functional, cell-based
Outline: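 10 μg human CRTH2 membranes in 20 mM HEPES/KOH pH 7.4, 10 mM MgCl2, 10 μg/mL saponin, 3 μM GDP, 150 mM NaCl, 2% DMSO, 30 °C. Preincubated 10 min, then 0.15 nM [35S]GTPγS for 30 min; stopped by centrifugation. Antagonism tested against 80 nM PGD2. Nonspecific binding with 10 μM GTPγS. Run without BSA.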

[4] = target: Prostaglandin E2 receptor EP2 subtype (Homo sapiens) (UniProt P43116); experiment: Inhibition of EP2 receptor at 10 uM
Sequence of Prostaglandin E2 receptor EP2 subtype (Homo sapiens) (P43116 whole entry): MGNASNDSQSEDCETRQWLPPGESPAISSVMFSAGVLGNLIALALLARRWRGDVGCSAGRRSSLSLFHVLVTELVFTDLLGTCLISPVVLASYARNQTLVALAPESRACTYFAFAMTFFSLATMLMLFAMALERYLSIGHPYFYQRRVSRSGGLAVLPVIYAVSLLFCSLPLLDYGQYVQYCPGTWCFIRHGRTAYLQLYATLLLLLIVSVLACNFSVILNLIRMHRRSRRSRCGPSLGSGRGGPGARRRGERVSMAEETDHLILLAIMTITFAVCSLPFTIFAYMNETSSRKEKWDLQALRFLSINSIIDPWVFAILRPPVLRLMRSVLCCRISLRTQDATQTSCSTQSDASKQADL
Outline: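 Selectivity screen: panel of 50 receptor and ion-channel targets, tested at 10 μM; EP2 by binding assay; GABA-gated Cl− channel from rat. Result expressed as % inhibition.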

[5] = Percentage unbound in human plasma; assay type: ADME, cell-free
[6] = Percentage unbound in rat plasma; assay type: ADME, cell-free
[7] = Percentage unbound in mouse plasma; assay type: ADME, cell-free
[8] = Intrinsic clearance in human liver microsomes assessed per mg of protein at 1 uM by LC/MS/MS analysis; assay type: ADME, Microsome
[9] = Intrinsic clearance in rat liver microsomes assessed per mg of protein at 1 uM by LC/MS/MS analysis; assay type: ADME, Microsome
[10] = Apparent permeability across human Caco2 cells at 1 uM after 2 hrs by LC/MS/MS analysis; assay type: ADME, cell-based; details: Caco-2
[11] = Clearance in BALB/c mouse at 5 mg/kg, po by LC/MS/MS analysis; assay type: ADME, organism-based; set-up: dose 5 mg/kg, route oral; details: in vivo
[12] = Oral bioavailability in BALB/c mouse at 5 mg/kg by LC/MS/MS analysis; assay type: ADME, organism-based; details: in vivo
Outline: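 Mouse PK after a 5 mg/kg oral dose.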

[13] = Solubility of the compound at pH 7.4; assay type: physicochemical; details: buffer
[14] = Solubility of the compound at pH 1.2; assay type: physicochemical; details: buffer
[15] = Half life in BALB/c mouse at 1 mg/kg, iv by LC/MS/MS analysis; assay type: ADME, organism-based; set-up: dose 1 mg/kg, route intravenous; details: in vivo
[16] = Half life in BALB/c mouse at 5 mg/kg, po by LC/MS/MS analysis; assay type: ADME, organism-based; set-up: dose 5 mg/kg, route oral; details: in vivo
[17] = AUC in BALB/c mouse at 5 mg/kg, po by LC/MS/MS analysis; assay type: ADME, organism-based; set-up: dose 5 mg/kg, route oral; details: plasma
[18] = target: T3, Prostaglandin D2 receptor (Homo sapiens, UniProt Q13258); experiment: Binding affinity to DP1
T3 sequence (Q13258 whole entry): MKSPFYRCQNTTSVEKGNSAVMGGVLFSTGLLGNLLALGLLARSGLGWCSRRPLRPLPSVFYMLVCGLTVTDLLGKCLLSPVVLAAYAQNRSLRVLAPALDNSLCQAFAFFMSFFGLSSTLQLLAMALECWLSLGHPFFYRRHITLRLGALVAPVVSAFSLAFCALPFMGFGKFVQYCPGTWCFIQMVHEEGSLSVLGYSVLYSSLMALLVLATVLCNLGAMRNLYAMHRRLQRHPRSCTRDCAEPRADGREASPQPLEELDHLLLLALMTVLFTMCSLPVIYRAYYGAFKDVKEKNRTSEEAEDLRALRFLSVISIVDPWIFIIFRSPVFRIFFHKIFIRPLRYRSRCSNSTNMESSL

[19] = target: Aldo-keto reductase family 1 member B1 (Homo sapiens, UniProt P15121); experiment: Antagonist activity at AR; assay type: functional
Mus musculus [20] = experiment: Antiinflammatory activity in BALB/c mouse model assessed as inhibition of ovalbumin-induced eosinophil accumulation in bronchoalveolar lavage fluid at 3 mg/kg, po administered 1 hr prior to and 7 hrs after ovalbumin challenge for 3 days measured 8 hrs after final dose by cell counting; assay type: functional; details: Lung
Outline: (§1)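 Compound given by oral gavage 1 h before and 7 h after each challenge. BAL taken 8 h after the last challenge. Total cells counted by hemocytometer; eosinophils counted on DiffQuik-stained cytospins. Reported as mean % inhibition ± SEM.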

Mus musculus [21] = experiment: Antiinflammatory activity in BALB/c mouse model assessed as inhibition of ovalbumin-induced eosinophil accumulation in bronchoalveolar lavage fluid at 10 mg/kg, po administered 1 hr prior to and 7 hrs after ovalbumin challenge for 3 days measured 8 hrs after final dose by cell counting; assay type: functional; details: Lung; outline: as §1
Mus musculus [22] = experiment: Antiinflammatory activity in BALB/c mouse model assessed as inhibition of ovalbumin-induced eosinophil accumulation in bronchoalveolar lavage fluid at 30 mg/kg, po administered 1 hr prior to and 7 hrs after ovalbumin challenge for 3 days measured 8 hrs after final dose by cell counting; assay type: functional; details: Lung; outline: as §1
Mus musculus [23] = experiment: Antiinflammatory activity in BALB/c mouse contact hypersensitivity model assessed as inhibition of FITC-mediated ear swelling at 3 mg/kg, po administered 1 hr prior to and 7 hrs after the FITC-challenge measured 24 hrs after final dose; assay type: functional
Outline: (§2)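 Female 9-week-old BALB/c mice sensitized on days 0 and 1 with 0.5% FITC in acetone/dibutyl phthalate (sham group: vehicle only). Right ear challenged on day 6 with 0.5% FITC. Compound given by oral gavage 1 h before and 7 h after challenge. Ear thickness measured before and 24 h after challenge. Reported as mean % inhibition ± SEM.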

Mus musculus [24] = experiment: Antiinflammatory activity in BALB/c mouse contact hypersensitivity model assessed as inhibition of FITC-mediated ear swelling at 10 mg/kg, po administered 1 hr prior to and 7 hrs after the FITC-challenge measured 24 hrs after final dose; assay type: functional; outline: as §2
Mus musculus [25] = experiment: Antiinflammatory activity in BALB/c mouse contact hypersensitivity model assessed as inhibition of FITC-mediated ear swelling at 30 mg/kg, po administered 1 hr prior to and 7 hrs after the FITC-challenge measured 24 hrs after final dose; assay type: functional; outline: as §2
[26] = target: T3, Prostaglandin D2 receptor; experiment: Antagonist activity at DP1 by cAMP functional assay
Outline: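 DP1 functional antagonism measured in a cAMP assay.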

- Ki [1]: 0.002 µM
- Ki [2]: 0.0024 µM
- IC50 [3]: 0.007 µM
- inhibition [4]: 54%
- fraction unbound [5]: 0.004
- fraction unbound [6]: 0.004
- fraction unbound [7]: 0.008
- microsomal CLint at 1 µM [8]: < 10 µL/min/mg
- microsomal CLint at 1 µM [9]: < 10 µL/min/mg
- Papp at 2 h, 1 µM [10]: 5.2 ×10⁻⁶ cm/s
- CL/F [11]: 16.7 mL/min/kg
- bioavailability [12]: 80%
- solubility [13]: 242 µg/mL (≈ 595 µM)
- solubility [14]: < 2 µg/mL
- half-life [15]: 1.7 h
- half-life [16]: 3.9 h
- AUC [17]: 3730 ng·h/mL
- Ki [18]: 1.58 µM
- IC50 [19]: 0.172 µM
- IC50 [26]: 10 µM
SMILES: CCCS(=O)(=O)c1ccc(C)c(C#Cc2cc(Cl)ccc2OCC(=O)O)c1
- inhibition in vivo at 3 mg/kg (Mus musculus [20]): 29%
- inhibition in vivo at 10 mg/kg (Mus musculus [21]): 54%
- inhibition in vivo at 30 mg/kg (Mus musculus [22]): 81%
- inhibition in vivo at 3 mg/kg (Mus musculus [23]): 23%
- inhibition in vivo at 10 mg/kg (Mus musculus [24]): 56%
- inhibition in vivo at 30 mg/kg (Mus musculus [25]): 52%
